The values below come from ChEMBL document CHEMBL2169785, “Inhibition of Acyl-CoA: cholesterol acyltransferase (ACAT), overexpression of cholesterol transporter gene, and protection of amyloid β (Aβ) oligomers-induced neuronal cell death by tricyclic pyrone molecules” (J Med Chem, 2012).

Active and inactive are the calls of the source. No cut-off for these calls is given here.

A short description of series [1]: Neuroprotective activity in […] human MC65 cells assessed as protection against APP-induced cell death by MTT assay. The series is classed as functional, cell-based. The procedure, abridged:
(§1)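 MC65 neuroblastoma cells carrying a tetracycline-repressible SβC gene (APP C99 fragment); induction causes intraneuronal Aβ oligomer accumulation and cell death after three days. Viability read by MTT. EC50 (median effective concentration for protection) and TD50 (median toxic concentration) derived; TI = TD50/EC50. Triplicate experiments, standard errors calculated.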

A short description of series [2]: Therapeutic index, ratio of TD50 for human MC65 cells to EC50 for […] human MC65 cells. The settings on record: read-out: TI. The series is classed as cell-based. The gist of the method:
as §1

A short description of series [3]: Cytotoxicity against human MC65 cells by MTT assay. The series is classed as cell-based. The settings on record: read-out: TD50 (the source's name). The gist of the method: as §1
In general terms: Tetrazolium dyes change colour on reduction, which living cells bring about.

The test system of series [4] is Huh-7. The series is described as follows: Induction of ABCA1 mRNA expression in human HuH7 cells after 24 hrs. The class given is functional, cell-based. The settings on record: Huh-7, 24 h. The gist of the method:
(§2)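 Cells (MC65 or Huh-7) incubated 24 h with compound or mock medium. ABCA1 gene expression measured with a Gene Expression Assay and compared with mock-treated cells to derive EC50.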

Series [5] is described as follows: Induction of ABCA1 mRNA expression in human MC65 cells after 24 hrs. The class given is functional, cell-based. Conditions: MC65, 24 h. The procedure, abridged:
as §2

The test system of series [6] is ACAT. Nature of the series: Therapeutic index, ratio of TD50 for human MC65 cells to IC50 for ACAT activity in human MC65 cells. The series is classed as cell-based. The settings on record: read-out: TI.
Series [7] deals with T1, Sterol O-acyltransferase 1 (Homo sapiens, UniProt P35610).
T1 sequence (P35610 whole entry): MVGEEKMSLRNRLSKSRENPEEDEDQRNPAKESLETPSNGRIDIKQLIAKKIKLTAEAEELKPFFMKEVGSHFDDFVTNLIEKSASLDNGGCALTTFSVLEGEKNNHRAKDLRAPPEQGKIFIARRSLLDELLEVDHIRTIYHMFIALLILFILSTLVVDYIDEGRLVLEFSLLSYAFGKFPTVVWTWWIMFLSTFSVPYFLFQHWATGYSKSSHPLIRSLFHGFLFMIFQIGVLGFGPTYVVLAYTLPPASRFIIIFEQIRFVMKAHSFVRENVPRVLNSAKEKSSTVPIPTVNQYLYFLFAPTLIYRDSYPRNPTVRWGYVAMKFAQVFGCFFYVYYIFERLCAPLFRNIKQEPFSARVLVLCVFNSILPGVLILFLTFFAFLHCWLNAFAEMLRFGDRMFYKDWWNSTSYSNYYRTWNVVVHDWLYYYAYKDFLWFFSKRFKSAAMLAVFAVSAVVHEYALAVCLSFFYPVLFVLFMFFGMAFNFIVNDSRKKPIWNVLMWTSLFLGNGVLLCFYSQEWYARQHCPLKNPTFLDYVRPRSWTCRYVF
The series is described as follows: Inhibition of ACAT activity in human MC65 cells using NBD-cholesterol staining after 24 hrs by fluorescence assay.

Series [8] concerns MC65. The series is described as follows: Neuroprotective activity in tetracycline-deprived human MC65 cells assessed as protection against APP-induced cell death up to 50 uM by MTT assay.

Regarding `COc1ccc(CNCC(C)[C@H]2CCC3=Cc4c(cc(C)oc4=O)O[C@H]3C2)c2ccccc12` (stereo not given in full), the EC50 in series [1] turned out to be 0.621 µM. Besides, in series [2], the selectivity ratio was 24.6. Further, the CC50 in series [3] stood at 15.3 µM.
For `Cc1cc2c(c(=O)o1)C=C1CC[C@H](C(C)CNC(=O)c3ccccc3O)C[C@@H]1O2` (stereo not given in full), in that order: 6.25 µM, 1.07 and 6.69 µM.
For the compound `Cc1cc2c(c(=O)o1)C=C1CC[C@H](C(C)CNCc3cccc(O)c3)C[C@@H]1O2` (stereo not given in full), in series [1], the EC50 was found to be 4.66 µM. Moreover, the selectivity ratio in series [2] was over 10.7. The CC50 in series [3] was over 50 µM.
As to `Cc1cc2c(c(=O)o1)C=C1CC[C@H](C(C)Cn3cnc(N)c4ncnc3-4)C[C@@H]1O2` (stereo not given in full), the EC50 amounted to 0.12 µM in series [1], 0.6 µM in series [4] and 0.9 µM in series [5]. Besides, the selectivity ratio in series [6] worked out at 33; in series [2], 325. Further, in series [3], the CC50 came to 39 µM. The compound further yielded an IC50 in series [7] of 1.2 µM.
As to `CCCCCCCCCCC(C)(C)C(=O)Nc1c(OC)cc(OC)cc1OC`, the outcome in series [8] was inactive.
Consider `Cc1cc2c(c(=O)o1)C=C1CC[C@H](C(C)CNCc3ccc4c(c3)OCO4)C[C@@H]1O2` (mixture of isomers), for which the EC50 in series [1] came out at 1.18 µM. For the same compound, the selectivity ratio in series [2] was over 42.4. In addition, the CC50 in series [3] is over 50 µM.
For `COc1cc(CNCC(C)[C@H]2CCC3=Cc4c(cc(C)oc4=O)O[C@H]3C2)cc(OC)c1O` (mixture of isomers), in that order: 1.26 µM, over 39.7 and over 50 µM.
In the case of `Cc1cc2c(c(=O)o1)C=C1CC[C@H](C(C)CNCc3ccc(O)c4ccccc34)C[C@@H]1O2` (mixture of isomers), the EC50 amounted to 0.145 µM in series [1], 0.6 µM in series [4] and 1.3 µM in series [5]. In addition, in series [3], the CC50 was found to be 13.7 µM.
`Cc1cc2c(c(=O)o1)C=C1CC[C@H](C(C)CNCc3c(O)ccc4ccccc34)C[C@@H]1O2` (mixture of isomers): the EC50 in series [1] amounted to 0.198 µM. Moreover, in series [2], the selectivity ratio was determined as 133. Also, in series [3], the CC50 came to 26.4 µM.
As to `Cc1cc2c(c(=O)o1)C=C1CC[C@H](C(C)CNCc3cc(O)cc4ccccc34)C[C@@H]1O2` (mixture of isomers), the half-maximal effective concentration (EC50) in series [1] worked out at 0.586 µM. Besides, the selectivity ratio in series [2] was found to be 31.1. Moreover, in series [3], the CC50 came out at 18.2 µM.
With `Cc1cc2c(c(=O)o1)C=C1CC[C@H](C(C)CNCc3ccc4cc(O)ccc4c3)C[C@@H]1O2` (mixture of isomers), in series [1], the EC50 worked out at 0.459 µM. Besides, the selectivity ratio in series [2] came out at 52.5. Moreover, the CC50 in series [3] is 24.1 µM.
Turning to `CC(=O)Oc1ccccc1C(=O)NCC(C)[C@H]1CCC2=Cc3c(cc(C)oc3=O)O[C@H]2C1` (mixture of isomers), the EC50 in series [1] is over 50 µM. The CC50 in series [3] is 8.35 µM.
As for `Cc1cc2c(c(=O)o1)C=C1CC[C@H](C(C)CNCc3ccccc3)C[C@@H]1O2` (mixture of isomers), the EC50 in series [1] stood at 3.24 µM. The selectivity ratio in series [2] was 11.5. Besides, the CC50 in series [3] was determined as 37.3 µM.
As for `Cc1cc2c(c(=O)o1)C=C1CC[C@H](C(C)CNCc3ccc(O)cc3)C[C@@H]1O2` (mixture of isomers), the results for the EC50 in series [1], in series [4] and in series [5] were 0.07 µM, 0.6 µM and 1.1 µM, respectively. Also, the CC50 in series [3] turned out to be 37 µM.
Turning to `Cc1cc2c(c(=O)o1)C=C1CC[C@H](C(C)CNCc3ccc(OCCO)cc3)C[C@@H]1O2` (mixture of isomers), in series [1], the EC50 amounted to 24.5 µM. Further, the selectivity ratio in series [2] was over 2.04. The CC50 in series [3] is over 50 µM.
For the compound `Cc1cc2c(c(=O)o1)C=C1CC[C@H](C(C)CNCc3ccc(CO)cc3)C[C@@H]1O2` (mixture of isomers), the values for the EC50 in series [1] and in series [5] were 0.101 µM and 2.5 µM, respectively. In addition, the figures for the selectivity ratio in series [6] and in series [2] were over 36 and over 495, respectively. In addition, the CC50 in series [3] was over 50 µM. The compound further gave an IC50 in series [7] of 1.4 µM.
Take `Cc1cc2c(c(=O)o1)C=C1CC[C@H](C(C)CNCc3ccc(C=O)cc3)C[C@@H]1O2` (mixture of isomers): the EC50 in series [1] worked out at 6.41 µM. The selectivity ratio in series [2] turned out to be 6.15. For the same compound, the CC50 in series [3] came out at 39.4 µM.
As to `COC(=O)c1ccc(CNCC(C)[C@H]2CCC3=Cc4c(cc(C)oc4=O)O[C@H]3C2)cc1` (mixture of isomers), the EC50 in series [1] came out at 0.769 µM. Besides, in series [2], the selectivity ratio was over 65. Moreover, the CC50 in series [3] was over 50 µM.
For `Cc1cc2c(c(=O)o1)C=C1CC[C@H](C(C)CNCc3ccc(Cl)cc3)C[C@@H]1O2` (mixture of isomers), in series [1], the EC50 was determined as 2.79 µM. In addition, the selectivity ratio in series [2] worked out at 17.2. Also, the CC50 in series [3] was 48 µM.
In the case of `Cc1cc2c(c(=O)o1)C=C1CC[C@H](C(C)CNCc3ccc(C#N)cc3)C[C@@H]1O2` (mixture of isomers), the EC50 in series [1] is over 50 µM. Further, in series [3], the CC50 was over 50 µM.
Regarding `Cc1cc2c(c(=O)o1)C=C1CC[C@H](C(C)CNCc3ccc(N(C)C)cc3)C[C@@H]1O2` (mixture of isomers), the EC50 in series [1] is 4.36 µM. Besides, in series [2], the selectivity ratio amounted to 8.76. In addition, the CC50 in series [3] turned out to be 38.2 µM.
For `Cc1cc2c(c(=O)o1)C=C1CC[C@H](C(C)CNCc3ccccc3O)C[C@@H]1O2` (mixture of isomers), in that order: 2.44 µM, 12.6 and 30.7 µM.
Take `COc1cc(CNCC(C)[C@H]2CCC3=Cc4c(cc(C)oc4=O)O[C@H]3C2)ccc1O` (mixture of isomers): the EC50 in series [1] was 0.242 µM. Besides, the selectivity ratio in series [2] was found to be 109. For the same compound, the CC50 in series [3] worked out at 26.3 µM.
Take `Cc1cc2c(c(=O)o1)C=C1CC[C@H](C(C)CNCc3ccc(O)c([N+](=O)[O-])c3)C[C@@H]1O2` (mixture of isomers): the EC50 in series [1] worked out at 3.85 µM. The selectivity ratio in series [2] was over 13. In addition, in series [3], the CC50 is over 50 µM.
The like results for `Cc1cc2c(c(=O)o1)C=C1CC[C@H](C(C)CNCc3ccc(O)c(Br)c3)C[C@@H]1O2` (mixture of isomers) were, in that order, 0.639 µM, over 78.2 and over 50 µM.
For `Cc1cc2c(c(=O)o1)C=C1CC[C@H](C(C)CNCc3ccc(O)c(F)c3)C[C@@H]1O2` (mixture of isomers), the EC50 in series [1] was determined as 0.067 µM; in series [5] it was 2.2 µM. The results for the selectivity ratio in series [6] and in series [2] were over 28 and over 746, respectively. The CC50 in series [3] is over 50 µM. This compound also displayed an IC50 in series [7] of 1.8 µM.
With `COc1ccc(CNCC(C)[C@H]2CCC3=Cc4c(cc(C)oc4=O)O[C@H]3C2)cc1O` (mixture of isomers), the EC50 in series [1] amounted to 1.56 µM. Moreover, the selectivity ratio in series [2] was over 32.1. In addition, the CC50 in series [3] is over 50 µM.
The like results for `Cc1cc2c(c(=O)o1)C=C1CC[C@H](C(C)CNCc3ccc(OCc4ccccc4)c(OCc4ccccc4)c3)C[C@@H]1O2` (mixture of isomers) were, in that order, 0.662 µM, 14.2 and 9.38 µM.
In the case of `COc1ccc(CNCC(C)[C@H]2CCC3=Cc4c(cc(C)oc4=O)O[C@H]3C2)cc1` (single isomer, unassigned), the EC50 in series [1] was determined as 2.77 µM. For the same compound, the selectivity ratio in series [2] was over 18.1. Further, the CC50 in series [3] was over 50 µM.

The term EC50 denotes the concentration at which the effect is half-maximal. By IC50 is commonly meant the midpoint of a concentration-inhibition curve. Read a high IC50 as lower potency.
